Assay results published in ChEMBL document CHEMBL3421605, “Structure-activity relationship studies of SEN12333 analogues: determination of the optimal requirements for binding affinities at α7 nAChRs through incorporation of known structural motifs” (Eur J Med Chem, 2015).

What was measured:
[1] = target: T1, Neuronal acetylcholine receptor subunit alpha-7 (Rattus norvegicus, UniProt Q05941); test: Displacement of [3H]epibatidine from rat alpha7 nAChR transfected in HEK293 cells by liquid scintillation counting; type: cell-based
T1 sequence (Q05941 whole entry): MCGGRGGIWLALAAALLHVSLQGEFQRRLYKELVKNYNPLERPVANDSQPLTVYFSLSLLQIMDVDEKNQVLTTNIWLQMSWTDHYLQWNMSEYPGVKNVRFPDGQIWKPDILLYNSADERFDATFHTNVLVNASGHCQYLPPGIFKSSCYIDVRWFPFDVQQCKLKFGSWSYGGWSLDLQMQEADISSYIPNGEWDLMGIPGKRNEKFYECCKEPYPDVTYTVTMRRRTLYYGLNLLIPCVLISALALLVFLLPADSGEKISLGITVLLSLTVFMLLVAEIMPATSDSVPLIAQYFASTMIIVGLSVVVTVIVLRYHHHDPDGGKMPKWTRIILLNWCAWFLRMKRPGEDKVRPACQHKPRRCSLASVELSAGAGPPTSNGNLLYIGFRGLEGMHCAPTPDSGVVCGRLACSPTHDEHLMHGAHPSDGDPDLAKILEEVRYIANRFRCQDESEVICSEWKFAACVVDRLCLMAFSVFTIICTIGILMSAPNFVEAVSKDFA
Method in brief: (§1)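 Stably transfected HEK293 cells scraped at >80% confluence into 50 mM Tris·HCl pH 7.4 at 4 °C and spun at 10,000 g. Pellet homogenised and spun at 36,000 g for 10 min at 4 °C, then resuspended. Competition against racemic [3H]epibatidine at ~500 pM (α3β4, α4β2) or ~2 nM (α7). Nonspecific binding with 300 µM nicotine. GF/C filters pretreated with 0.5% PEI. Ki derived.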

[2] = target: Neuronal acetylcholine receptor; alpha4/beta2 (Rattus norvegicus, UniProt P09483+P12390); test: Displacement of [3H]epibatidine from rat alpha4beta2 nAChR transfected in HEK293 cells by liquid scintillation counting; type: cell-based; method in brief: as §1
Neuronal acetylcholine receptor; alpha4/beta2, sequence (P09483 whole entry): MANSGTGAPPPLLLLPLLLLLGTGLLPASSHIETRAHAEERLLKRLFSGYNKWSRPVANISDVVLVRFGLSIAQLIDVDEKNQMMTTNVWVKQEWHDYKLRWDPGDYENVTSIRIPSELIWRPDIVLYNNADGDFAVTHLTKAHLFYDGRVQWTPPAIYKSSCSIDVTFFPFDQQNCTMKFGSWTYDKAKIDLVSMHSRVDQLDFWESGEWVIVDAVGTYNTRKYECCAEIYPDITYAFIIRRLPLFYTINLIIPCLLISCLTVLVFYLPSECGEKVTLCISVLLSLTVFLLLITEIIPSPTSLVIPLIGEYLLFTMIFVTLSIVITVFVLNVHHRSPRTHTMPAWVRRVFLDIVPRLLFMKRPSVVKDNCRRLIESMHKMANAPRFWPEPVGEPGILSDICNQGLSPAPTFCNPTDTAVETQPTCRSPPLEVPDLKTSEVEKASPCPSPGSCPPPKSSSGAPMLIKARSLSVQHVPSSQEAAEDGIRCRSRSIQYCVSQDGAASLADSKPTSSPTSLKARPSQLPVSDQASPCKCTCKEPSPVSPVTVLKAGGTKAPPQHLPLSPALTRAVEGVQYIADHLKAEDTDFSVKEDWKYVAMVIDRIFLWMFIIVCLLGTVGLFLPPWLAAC
Neuronal acetylcholine receptor; alpha4/beta2, sequence (P12390 whole entry): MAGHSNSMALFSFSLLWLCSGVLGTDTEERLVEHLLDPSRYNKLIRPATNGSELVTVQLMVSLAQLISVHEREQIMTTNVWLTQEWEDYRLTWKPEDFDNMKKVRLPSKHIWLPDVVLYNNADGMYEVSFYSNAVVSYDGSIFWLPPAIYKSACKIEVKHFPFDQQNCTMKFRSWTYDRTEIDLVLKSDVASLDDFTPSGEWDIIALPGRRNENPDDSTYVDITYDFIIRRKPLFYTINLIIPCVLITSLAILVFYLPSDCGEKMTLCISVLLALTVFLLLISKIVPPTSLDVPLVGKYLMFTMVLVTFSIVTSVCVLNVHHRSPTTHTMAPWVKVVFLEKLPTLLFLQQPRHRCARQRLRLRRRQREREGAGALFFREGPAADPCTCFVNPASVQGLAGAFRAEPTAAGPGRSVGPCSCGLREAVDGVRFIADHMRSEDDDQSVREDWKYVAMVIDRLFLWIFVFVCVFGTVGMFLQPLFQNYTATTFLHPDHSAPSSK

[3] = target: Neuronal acetylcholine receptor; alpha3/beta4 (Rattus norvegicus, UniProt P04757+P12392); test: Displacement of [3H]epibatidine from rat alpha3beta4 nAChR transfected in HEK293 cells by liquid scintillation counting; type: cell-based; method in brief: as §1
Neuronal acetylcholine receptor; alpha3/beta4, sequence (P04757 whole entry): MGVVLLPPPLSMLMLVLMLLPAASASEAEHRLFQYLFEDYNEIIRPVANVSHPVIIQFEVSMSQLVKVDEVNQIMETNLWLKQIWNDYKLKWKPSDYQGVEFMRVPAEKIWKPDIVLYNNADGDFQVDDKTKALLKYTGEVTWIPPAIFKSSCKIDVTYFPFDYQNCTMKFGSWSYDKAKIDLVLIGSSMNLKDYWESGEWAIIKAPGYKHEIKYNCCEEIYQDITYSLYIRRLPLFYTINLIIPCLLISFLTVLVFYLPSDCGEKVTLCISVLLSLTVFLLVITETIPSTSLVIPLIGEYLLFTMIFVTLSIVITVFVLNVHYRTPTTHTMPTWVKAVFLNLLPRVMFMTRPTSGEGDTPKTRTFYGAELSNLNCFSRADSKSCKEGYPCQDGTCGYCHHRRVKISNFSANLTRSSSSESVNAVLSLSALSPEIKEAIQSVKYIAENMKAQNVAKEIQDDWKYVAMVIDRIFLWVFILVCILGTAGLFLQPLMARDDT
Neuronal acetylcholine receptor; alpha3/beta4, sequence (P12392 whole entry): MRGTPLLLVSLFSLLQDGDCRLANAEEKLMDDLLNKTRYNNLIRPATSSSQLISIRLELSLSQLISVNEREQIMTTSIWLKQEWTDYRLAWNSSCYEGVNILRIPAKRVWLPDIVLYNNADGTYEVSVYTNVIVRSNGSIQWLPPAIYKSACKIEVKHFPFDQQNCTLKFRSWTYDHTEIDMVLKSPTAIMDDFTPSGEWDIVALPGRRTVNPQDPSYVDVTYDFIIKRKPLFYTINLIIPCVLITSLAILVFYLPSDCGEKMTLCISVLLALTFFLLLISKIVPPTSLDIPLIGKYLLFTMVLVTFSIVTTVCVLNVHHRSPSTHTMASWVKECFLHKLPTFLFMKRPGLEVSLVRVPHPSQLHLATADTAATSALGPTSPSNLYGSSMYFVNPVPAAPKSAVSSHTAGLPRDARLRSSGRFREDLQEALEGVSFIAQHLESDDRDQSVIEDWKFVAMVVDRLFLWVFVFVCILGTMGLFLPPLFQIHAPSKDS

[4] = target: T1, Neuronal acetylcholine receptor subunit alpha-7; test: Agonist activity at rat alpha7 nAChR expressed in GH4C1 cells by fluorescent calcium assay; type: cell-based, GH4-C1
Method in brief: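 GH4C1 cells stably expressing rat α7 loaded with Fluo4 Direct dye. Baseline fluorescence read, then compound added, and peak/base ratios taken; >1.00 taken as agonism. Tested at 0.03, 0.1, 0.3, 1, 3 and 10 µM (one compound at 0.001–0.3 µM), n = 3. EC50 from dose–response curves.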

[5] = target: T1, Neuronal acetylcholine receptor subunit alpha-7; test: Agonist activity at rat alpha7 nAChR expressed in GH4C1 cells by patch-clamp electrophysiology assay; type: cell-based, GH4-C1
[6] = target: Neuronal acetylcholine receptor subunit alpha-7 (Rattus norvegicus) (UniProt Q05941); test: Agonist activity at rat alpha7 nAChR expressed in GH4C1 cells by patch-clamp electrophysiology assay relative to acetylcholine; type: cell-based; conditions: GH4-C1
Neuronal acetylcholine receptor subunit alpha-7 (Rattus norvegicus), sequence (Q05941 whole entry): as the sequence (Q05941 whole entry) above

| Compound | Ki [1] [µM] | Ki [2] [µM] | Ki [3] [µM] | EC50 [4] [µM] | EC50 [5] [µM] | Emax [6] [%] |
| --- | --- | --- | --- | --- | --- | --- |
| O=C(CCCCN1CCOCC1)Nc1cc(-c2ccccc2)[nH]n1 | 2.6 | > 10 | > 10 | – | – | – |
| CN1C[C@@H]2C[C@H]1CN2CCCCC(=O)Nc1ccc(-c2ccccc2)cc1 | 3.2 | > 10 | > 10 | – | – | – |
| O=C(CCCCN1CCOCC1)Nc1ccc(-c2ccccn2)cc1 | 0.33 | > 10 | > 10 | – | – | – |
| O=C(NCCCCN1CCCCC1)c1ccc(-c2ccccc2)cc1 | 0.41 | > 10 | > 10 | – | – | – |
| O=C(CCCCN1CCOCC1)Nc1ccc(-c2cccnc2F)cc1 | 0.085 | > 10 | > 10 | 0.145 | 27.3 | 136 |
| O=C(CCCCN1CCOCC1)Nc1ccc(-c2ccccc2)nn1 | > 10 | > 10 | > 10 | – | – | – |
| CN1CCN(CCCCNC(=O)c2ccc(-c3cccnc3)cc2)CC1 | > 10 | > 10 | > 10 | – | – | – |
| CN1CCN(CCCCC(=O)Nc2ccc(-c3cccnc3)cc2)CC1 | 9.33 | – | 313 | – | – | – |
| CN1CCN(CCCCC(=O)Nc2cc(-c3ccccc3)[nH]n2)CC1 | > 10 | > 10 | > 10 | – | – | – |
| CN1CCN(c2ccc(-c3ccccc3)nn2)CC1 | 4.07 | 0.417 | > 10 | – | – | – |
| O=C(NCCCCN1CCCCC1)c1ccc(-c2cccnc2)cc1 | 1.4 | > 10 | > 50 | – | – | – |
| O=C(CCCCN1CC2(COC2)C1)Nc1ccc(-c2ccccc2)cc1 | > 10 | > 10 | > 50 | – | – | – |
| CN1CCN(CCCCNC(=O)c2ccc(-c3ccccc3)cc2)CC1 | 5.4 | > 10 | > 100 | – | – | – |
| O=C(CCCCN1CCCCC1)Nc1ccc(-c2ccccc2)cc1 | 0.19 | > 10 | 2.6 | – | – | – |
| CN1C[C@@H]2C[C@H]1CN2c1ccc(-c2ccccc2)cc1 | 0.034 | > 10 | > 10 | 0.253 | – | – |
| CN1C[C@@H]2C[C@H]1CN2CCCCC(=O)Nc1ccc(-c2cccnc2)cc1 | > 10 | > 10 | > 100 | – | – | – |
| O=C(CCCCN1CCOCC1)Nc1ccc(-c2ccc3[nH]ccc3c2)cc1 | 0.31 | > 10 | > 10 | 0.997 | – | – |
| c1ccc(-c2ccc(N3CCCCC3)nn2)cc1 | > 10 | > 10 | > 10 | – | – | – |

| Compound | Ki [1] [µM] | Ki [2] [µM] | Ki [3] [µM] | EC50 [4] [µM] | EC50 [5] [µM] | Emax [6] [%] |
| --- | --- | --- | --- | --- | --- | --- |
| O=C(CCCCN1CCOCC1)Nc1ccc(-c2cccnc2)cc1 | – | > 10 | > 10 | 0.687 | 42 | 104 |
| O=C(CCCCN1CCOCC1)Nc1ccc(-c2ccncc2)cc1 | 0.35 | > 10 | > 10 | 0.522 | – | – |
| CN1C[C@@H]2C[C@H]1CN2c1ccc(-c2ccccc2)nn1 | – | – | > 50 | – | – | – |
| CN1C[C@@H]2C[C@H]1CN2CCCCNC(=O)c1ccc(-c2cccnc2)cc1 | > 10 | > 10 | > 10 | – | – | – |
| c1ccc(-c2ccc(N3CCOCC3)cc2)cc1 | > 10 | > 10 | > 10 | – | – | – |
| O=C(CCCCN1CCCCC1)Nc1cc(-c2ccccc2)[nH]n1 | 0.66 | > 50 | > 10 | – | – | – |
| CN1C[C@@H]2C[C@H]1CN2c1ccc(-c2cccnc2)cc1 | 0.14 | > 10 | > 10 | 0.126 | – | – |
| CN1C[C@@H]2C[C@H]1CN2CCCCNC(=O)c1ccc(-c2ccccc2)cc1 | 6.1 | > 10 | > 10 | – | – | – |
| CN1CCN(CCCCC(=O)Nc2ccc(-c3ccccc3)cc2)CC1 | 1.62 | – | 88.1 | – | – | – |
| c1cncc(-c2ccc(N3CCCCC3)cc2)c1 | > 10 | > 10 | > 10 | – | – | – |
| CN1CCN(c2ccc(-c3cccnc3)cc2)CC1 | 9.4 | > 10 | > 10 | – | – | – |
| CN1CCN(c2ccc(-c3ccccc3)cc2)CC1 | 7.7 | > 10 | > 10 | – | – | – |
| O=C(CCCCN1CC2(COC2)C1)Nc1ccc(-c2cccnc2)cc1 | > 10 | > 10 | > 50 | – | – | – |
| c1ccc(-c2ccc(N3CCOCC3)nn2)cc1 | > 10 | > 100 | > 1000 | – | – | – |
| c1cc2cc(-c3ccc(N4CCOCC4)nn3)ccc2[nH]1 | > 10 | > 10 | > 10 | – | – | – |
| O=C(CCCCN1CCCCC1)Nc1ccc(-c2cccnc2)cc1 | 0.22 | > 10 | > 10 | – | – | – |
| c1ccc(-c2ccc(N3CCCCC3)cc2)cc1 | > 10 | > 10 | > 10 | – | – | – |
| c1cncc(-c2ccc(N3CCOCC3)cc2)c1 | > 10 | – | > 10 | – | – | – |
